# Published values gathered from unrelated publications.
# Each line is one published result; the experiments were not run side by side.
# Cell line: Vero
# Observed: cell growth or viability
Structure (SMILES),method,time,IC50
Nc1ccc(-c2csc(Nc3ccc4c(O)ncnc4c3)n2)cc1,MTT,,> 50 µM
Cc1cc(=O)[nH]n1C(=O)c1ccc(-n2c(C)ccc2C)cc1,MTT,72 h,202 µM
Cc1[nH]c(=O)c(CNC(=O)c2ccc(C(F)(F)F)o2)c2c1CCCC2,MTT,72 h,> 50 µg/mL
Nc1nc(N)c(CNCCc2cccc(F)c2)c(C2CCCCC2)n1,SRB,,25 µM
CO[C@H]1/C=C/O[C@@]2(C)Oc3c(C)c(O)c4c(O)c(c(/C=N/N5CCN(C)CC5)c(O)c4c3C2=O)NC(=O)/C(C)=C\C=C\[C@H](C)[C@H](O)[C@@H](C)[C@@H](O)[C@@H](C)[C@H](OC(C)=O)[C@@H]1C,MTT,48 h,> 1000 µg/mL
CC(C)(C)Nc1c(-c2ccc(N)cc2)nc2cnccn12,MTT,48 h,76 µM
COc1ccccc1CCNCc1c(N)nc(N)nc1C1CCCCC1,SRB,,21 µM
CC(C)(C)Nc1c(-c2ccc([N+](=O)[O-])cc2)nc2cnccn12,MTT,48 h,80 µM
COc1ccc(-c2csc(Nc3ccc4c(O)ncnc4c3)n2)cc1,MTT,,> 50 µM
COc1cccc2c1C(=O)c1c(O)c3c(c(O)c1C2=O)C[C@@](O)(C(=O)CO)C[C@@H]3O[C@H]1C[C@H](N)[C@H](O)[C@H](C)O1,SRB,,0.68 µM
Cc1ccc(C)n1-c1ccc(-c2nnc(-c3ccc(Br)cc3)[nH]2)cc1,MTT,72 h,231 µM
NC1=NN(c2ccc([N+](=O)[O-])cc2[N+](=O)[O-])C(=O)C1=NNc1ccc(N=Nc2ccccc2)cc1,,,45.1 µM
Nc1ccc(-c2nc3ccccn3c2NC2CCCCC2)cc1,MTT,48 h,90 µM
COc1ccccc1CCNCc1c(N)nc(N)nc1-c1ccccc1,SRB,,> 100 µM
Nc1ccc(-c2nc3cnccn3c2NC2CCCCC2)cc1,MTT,48 h,75 µM
Nc1nc(N)c(CNCCc2ccc(F)cc2)c(C2CCCCC2)n1,SRB,,22 µM
N#Cc1nn(-c2ccc(N=Nc3ccccc3)cc2)c(=N)n(S(=O)(=O)c2ccc(N)cc2)c1=O,,,55.2 µM
O=c1[nH]cc(F)c(=O)[nH]1,MTT,72 h,5.19 µM
Cc1ccc(C)n1-c1ccc(-c2nnco2)cc1,MTT,72 h,216 µM
CC1(C)N=C(N)N=C(N)N1c1ccc(Cl)cc1,SRB,,> 100 µM
Oc1ncnc2cc(Nc3nc(-c4ccc(F)cc4)cs3)ccc12,MTT,,> 50 µM
NC1=C(Cl)C(=O)c2c(C(O)CO)c[nH]c2C1=O (stereo not drawn),MTT,72 h,> 19.5 µM
COc1cc(OC)cc(-c2ccc(C(=O)NCc3c4c(c(C)[nH]c3=O)CCCC4)cc2)c1,MTT,72 h,> 50 µg/mL
CCc1nc(N)nc(N)c1-c1ccc(Cl)cc1,SRB,,27 µM
Oc1ccc(-c2csc(Nc3ccc4c(O)ncnc4c3)n2)cc1,MTT,,> 50 µM
COc1cccc2c1C(=O)c1c(O)c3c(c(O)c1C2=O)C[C@@](O)(C(=O)CO)C[C@@H]3O[C@H]1C[C@H](N)[C@H](O)[C@H](C)O1,MTT,48 h,14 µM
Nc1nc(N)c(CNCCc2ccccc2Cl)c(C2CCCCC2)n1,SRB,,21 µM
CN(C)c1ccc(-c2nc3ccccn3c2N)cc1,MTT,48 h,70 µM
Cc1ccc(C)n1-c1ccc(C(=O)NNC=O)cc1,MTT,72 h,211 µM
CC(C)(C)Nc1c(-c2ccccc2[N+](=O)[O-])nc2ccccn12,MTT,48 h,78 µM
Nc1nc(N)c(CNCCc2ccc(Cl)c(Cl)c2)c(C2CCCCC2)n1,SRB,,21 µM
Nc1c(-c2ccc([N+](=O)[O-])cc2)nc2cnccn12,MTT,48 h,80 µM
Cc1ccc(-c2csc(Nc3ccc4c(O)ncnc4c3)n2)cc1,MTT,,> 50 µM
